The values that follow come from ChEMBL document CHEMBL1133060, “N-(indol-3-ylglyoxylyl)piperidines: high affinity agonists of human GABA-A receptors containing the alpha1 subunit” (Bioorg Med Chem Lett, 2000).

pKi: −log10 of the molar value.

Experiment [1] deals with T1, GABA-A receptor; alpha-1/beta-2/gamma-2 (Homo sapiens, UniProt P14867+P18507+P47870).
T1 sequence (P14867 whole entry): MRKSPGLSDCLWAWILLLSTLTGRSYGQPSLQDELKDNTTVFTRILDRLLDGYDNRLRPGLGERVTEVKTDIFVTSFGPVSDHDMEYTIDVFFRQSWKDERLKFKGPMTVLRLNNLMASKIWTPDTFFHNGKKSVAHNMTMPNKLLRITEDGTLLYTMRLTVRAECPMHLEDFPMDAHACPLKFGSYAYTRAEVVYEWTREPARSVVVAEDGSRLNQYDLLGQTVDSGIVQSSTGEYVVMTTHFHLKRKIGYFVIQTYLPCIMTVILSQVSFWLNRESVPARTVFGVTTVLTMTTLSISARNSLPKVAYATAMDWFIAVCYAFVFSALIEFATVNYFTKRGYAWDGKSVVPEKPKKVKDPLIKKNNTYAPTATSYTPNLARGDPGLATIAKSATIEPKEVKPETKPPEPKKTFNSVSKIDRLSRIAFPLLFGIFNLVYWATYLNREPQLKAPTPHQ
T1 sequence (P47870 whole entry): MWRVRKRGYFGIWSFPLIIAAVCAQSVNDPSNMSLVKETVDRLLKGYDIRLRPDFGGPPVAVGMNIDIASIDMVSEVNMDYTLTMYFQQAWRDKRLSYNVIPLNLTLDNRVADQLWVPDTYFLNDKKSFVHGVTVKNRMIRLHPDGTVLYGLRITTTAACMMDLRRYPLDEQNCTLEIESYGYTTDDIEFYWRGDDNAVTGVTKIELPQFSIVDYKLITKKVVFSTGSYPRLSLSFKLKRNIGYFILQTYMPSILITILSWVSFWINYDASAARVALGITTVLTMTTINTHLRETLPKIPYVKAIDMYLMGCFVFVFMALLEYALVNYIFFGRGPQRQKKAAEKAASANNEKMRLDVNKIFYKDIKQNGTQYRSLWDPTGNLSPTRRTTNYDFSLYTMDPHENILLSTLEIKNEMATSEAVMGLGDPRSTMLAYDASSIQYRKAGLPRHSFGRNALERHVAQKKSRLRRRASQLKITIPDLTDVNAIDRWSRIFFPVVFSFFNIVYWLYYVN
T1 sequence (P18507 whole entry): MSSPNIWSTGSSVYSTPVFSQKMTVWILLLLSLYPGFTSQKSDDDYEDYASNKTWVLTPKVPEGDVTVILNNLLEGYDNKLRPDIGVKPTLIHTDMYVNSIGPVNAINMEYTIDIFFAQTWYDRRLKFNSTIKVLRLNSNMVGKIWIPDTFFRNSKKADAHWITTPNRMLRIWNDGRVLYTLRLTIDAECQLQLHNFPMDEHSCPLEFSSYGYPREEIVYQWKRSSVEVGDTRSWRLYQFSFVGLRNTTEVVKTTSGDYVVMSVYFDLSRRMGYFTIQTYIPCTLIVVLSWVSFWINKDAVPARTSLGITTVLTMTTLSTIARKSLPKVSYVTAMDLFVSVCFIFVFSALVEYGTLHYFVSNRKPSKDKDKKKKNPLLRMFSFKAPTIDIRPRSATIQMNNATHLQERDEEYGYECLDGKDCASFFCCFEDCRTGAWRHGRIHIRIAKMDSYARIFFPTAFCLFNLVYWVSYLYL
The experiment can be described thus: Binding affinity evaluated by ability to displace [3H]Ro-151788 from recombinant human Gamma-aminobutyric acid A receptor alpha-1-beta-2-gamma-2 expressed in L(tk-)cells. In kind it is cell-based.

The target in experiment [2] is T2, GABA-A receptor; alpha-3/beta-3/gamma-2 (Homo sapiens, UniProt P18507+P28472+P34903).
T2 sequence (P18507 whole entry): T1 sequence (P18507 whole entry)
T2 sequence (P28472 whole entry): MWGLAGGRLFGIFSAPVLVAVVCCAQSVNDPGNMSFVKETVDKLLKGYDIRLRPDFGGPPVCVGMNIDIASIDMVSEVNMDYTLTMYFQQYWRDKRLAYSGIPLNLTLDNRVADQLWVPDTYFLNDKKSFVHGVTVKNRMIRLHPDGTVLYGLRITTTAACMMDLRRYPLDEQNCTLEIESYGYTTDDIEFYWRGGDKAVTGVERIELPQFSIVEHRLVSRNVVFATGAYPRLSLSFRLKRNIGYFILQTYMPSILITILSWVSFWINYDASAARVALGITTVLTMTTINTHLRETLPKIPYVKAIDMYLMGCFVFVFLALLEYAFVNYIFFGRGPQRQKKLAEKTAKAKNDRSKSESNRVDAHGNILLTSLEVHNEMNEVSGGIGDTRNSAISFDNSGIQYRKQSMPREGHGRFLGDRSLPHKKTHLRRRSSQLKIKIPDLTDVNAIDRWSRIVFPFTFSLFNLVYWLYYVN
T2 sequence (P34903 whole entry): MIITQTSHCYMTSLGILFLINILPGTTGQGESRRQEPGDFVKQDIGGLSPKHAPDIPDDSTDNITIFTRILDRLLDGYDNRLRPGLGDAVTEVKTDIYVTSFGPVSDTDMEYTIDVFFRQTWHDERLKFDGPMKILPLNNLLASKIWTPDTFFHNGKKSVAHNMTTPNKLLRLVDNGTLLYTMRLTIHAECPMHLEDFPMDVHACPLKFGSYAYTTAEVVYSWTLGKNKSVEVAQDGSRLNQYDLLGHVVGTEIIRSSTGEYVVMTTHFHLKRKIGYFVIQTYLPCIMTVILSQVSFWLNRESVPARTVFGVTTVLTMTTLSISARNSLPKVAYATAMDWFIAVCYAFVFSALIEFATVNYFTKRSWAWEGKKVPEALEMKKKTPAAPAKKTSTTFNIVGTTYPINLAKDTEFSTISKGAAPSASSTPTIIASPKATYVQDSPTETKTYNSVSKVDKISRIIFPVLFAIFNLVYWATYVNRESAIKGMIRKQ
Put plainly: Binding affinity evaluated by ability to displace [3H]Ro-151788 from recombinant human Gamma-aminobutyric acid A receptor alpha-3-beta-3-gamma-2 expressed in L(tk-)cells. It counts as cell-based.

Experiment [3] concerns the target T3, GABA-A receptor; alpha-2/beta-3/gamma-2 (Homo sapiens, UniProt P18507+P28472+P47869).
T3 sequence (P18507 whole entry): T1 sequence (P18507 whole entry)
T3 sequence (P28472 whole entry): T2 sequence (P28472 whole entry)
T3 sequence (P47869 whole entry): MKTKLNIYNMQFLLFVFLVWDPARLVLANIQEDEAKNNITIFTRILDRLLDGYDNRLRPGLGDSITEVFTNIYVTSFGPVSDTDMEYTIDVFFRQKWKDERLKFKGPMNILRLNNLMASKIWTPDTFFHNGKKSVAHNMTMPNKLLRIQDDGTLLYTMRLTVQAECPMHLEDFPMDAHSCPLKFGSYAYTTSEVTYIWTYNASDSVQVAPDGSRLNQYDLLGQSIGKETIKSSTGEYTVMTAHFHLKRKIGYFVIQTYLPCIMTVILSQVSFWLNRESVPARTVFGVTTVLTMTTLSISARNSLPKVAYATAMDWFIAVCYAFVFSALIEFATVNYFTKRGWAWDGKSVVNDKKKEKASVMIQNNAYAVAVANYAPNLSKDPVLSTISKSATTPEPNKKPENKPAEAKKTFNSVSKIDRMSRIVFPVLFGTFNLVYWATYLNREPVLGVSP
Put plainly: Binding affinity evaluated by ability to displace [3H]-Ro-15-1788 from recombinant human Gamma-aminobutyric acid A receptor alpha-2-beta-3-gamma-2 expressed in L(tk-)cells. In kind it is cell-based.

Experiment [4] addresses T4, GABA-A receptor; alpha-1/beta-2/gamma-2 (Homo sapiens) (UniProt P14867+P47870+P18507). The experiment can be described thus: Ability to affect GABA-induced chloride current in Xenopus oocytes transiently expressing human GABA-A alpha-1-beta-2-gamma-2 receptors using two-electrode voltage-clamp electrophysiology at test concentration of 30 uM. In kind it is functional, cell-based. To be noted: Oocyte. The method, boiled down: (§1)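 The GABA EC20 (concentration giving 20% of maximal GABA current) was determined separately for each oocyte, range 4–30 μM. Compound was then coapplied with GABA at that EC20 to measure modulation of the current. Mean ± SEM, n = 3-5.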

The target in experiment [5] is T4, GABA-A receptor; alpha-1/beta-2/gamma-2 (Homo sapiens). Put plainly: Ability to affect GABA-induced chloride current in Xenopus oocytes transiently expressing human GABA-A alpha-1-beta-2-gamma-2 receptors using two-electrode voltage-clamp electrophysiology at test concentration of 3 uM. It counts as functional, cell-based. Conditions: Oocyte. The method, boiled down:
as §1
On the technique in general: Two-electrode voltage clamp is typically applied to oocytes expressing channels or transporters.

For the compound `CCOC(=O)[C@@H]1C[C@H](C(=O)OCC)CN(C(=O)C(=O)c2c[nH]c3ccccc23)C1`, the pKi is 7.85 in experiment [1], 7.64 in experiment [2] and 7.66 in experiment [3].

On to `CCOC(=O)CC1CCCN1C(=O)C(=O)c1c[nH]c2ccccc12` (centres undefined), for which the negative-log Ki (pKi) in experiment [1] is 6.05; in experiment [2] it was 6.24; in experiment [3] it was 6.37. Further, in experiment [4], the Efficacy worked out at 28%.

Consider `CCOC(=O)C1CCCN(C(=O)C(=O)c2c[nH]c3ccccc23)C1` (centres undefined), for which the negative-log Ki (pKi) in experiment [1] is 6.06; in experiment [2], 6.00; in experiment [3] it was 6.41.

Consider `CCOC(=O)CC1CCCN1C(=O)C(=O)c1c[nH]c2c(C)cccc12` (centres undefined), for which the values for the pKi in experiment [1], in experiment [2] and in experiment [3] were 6.29, 6.30 and 6.36, respectively.

As for `CCOC(=O)[C@@H]1C[C@@H](C(=O)OCC)CN(C(=O)C(=O)c2c[nH]c3ccccc23)C1`, the pKi in experiment [1] is 6.40; in experiment [2] it was 6.60; in experiment [3], 6.70.

Consider `O=C(C(=O)N1CCCC(C(=O)OCc2ccccc2)C1)c1c[nH]c2ccccc12` (centres undefined), for which the pKi in experiment [1] was 7.11; in experiment [2], 7.04; in experiment [3] it was 6.74.

As to `CN(Cc1ccccc1)C(=O)[C@H]1CCCN(C(=O)C(=O)c2c[nH]c3ccccc23)C1`, the results for the pKi in experiment [1], in experiment [2] and in experiment [3] were 6.85, 6.17 and 6.60, respectively.

`O=C(C(=O)N1Cc2ccccc2C1)c1c[nH]c2ccccc12`: the pKi in experiment [1] was 6.70; in experiment [2] it was 4.72; in experiment [3], 5.89. The compound further came in with an Efficacy in experiment [5] of 64%.

For the compound `CCOC(=O)CC1CCCN1C(=O)C(=O)c1c[nH]c2c(OC)cccc12` (centres undefined), the pKi was 6.34 in experiment [1], 6.49 in experiment [2] and 6.57 in experiment [3].

Consider `CN(Cc1ccccc1)C(=O)[C@@H]1CCCN(C(=O)C(=O)c2c[nH]c3ccccc23)C1`, for which the pKi in experiment [1] was 8.14; in experiment [2], 7.30; in experiment [3], 7.72.

In the case of `O=C(C(=O)N1CCCC1Cc1ccccc1)c1c[nH]c2ccccc12` (centres undefined), the values for the pKi in experiment [1], in experiment [2] and in experiment [3] were 6.36, 6.02 and 6.08, respectively.

For the compound `O=C(C(=O)N1CCc2ccccc2C1)c1c[nH]c2ccccc12`, the pKi in experiment [1] is 6.42; in experiment [2], 6.14; in experiment [3], 6.17.

As to `O=C(C(=O)N1CCCC(C(=O)NCc2ccccc2)C1)c1c[nH]c2ccccc12` (centres undefined), the pKi in experiment [1] was 6.52; in experiment [2], 5.82; in experiment [3], 6.01.

On to `CN(Cc1ccccc1)C(=O)C1CCCN(C(=O)C(=O)c2c[nH]c3ccccc23)C1` (centres undefined), for which the pKi was 7.85 in experiment [1], 7.02 in experiment [2] and 7.40 in experiment [3].

As a reminder, the pKi is the Ki on a negative log10 scale, so that one unit is a factor of ten.
